The results in this text go back to ChEMBL document CHEMBL1124794, “Synthesis, chemistry, and antineoplastic activity of alpha-halopyridinium salts: potential pyridone prodrugs of acylated vinylogous carbinolamine tumor inhibitors” (J Med Chem, 1990).

A short description of series [1]: In vivo activity against murine M5076 tumor system at the dose of 50 mg/kg, activity expressed as %T/C. The format is functional, Mus musculus.
A short description of series [2]: Effect of Ionic strength (0.50 M NaCl)on the hydrolysis of pyridinium Moity in 0.02 M buffer concentration, pH 7.4,25 degree C. Format: ADME. The method, boiled down:
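Pyridinium salt in 0.02 M phosphate buffer, pH 7.4, 25 °C, with NaCl varied 0.10–1.0 M. Loss of the pyridinium chromophore's UV absorbance maximum (conversion to pyridone) followed over time. Pseudo-first-order kobs and half-life derived from that decay.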

Series [3] can be described thus: In vivo activity against murine M5076 tumor system at the dose of 50 mg/kg, activity expressed as TDS; 10/10. Format: functional, Mus musculus.
Series [4] in a line: Half life at the buffer concentration of 0.10 M. The format is ADME. Put shortly:
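α-Fluoropyridinium hydrolysis to pyridone in phosphate buffer at 0.02, 0.05 or 0.10 M, pH 6.5 or 8.0, ionic strength […] °C. Pyridinium UV absorbance maximum followed with time to give pseudo-first-order kobs and half-life.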

The test system of series [5] is L1210. Kind of series: In vivo activity against murine L1210 tumor system at the dose of 25 mg/kg, activity expressed as %T/C. Format: functional, Mus musculus. The method, boiled down:
(§1)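 L1210 lymphocytic leukemia: ascitic fluid with ca. 10^6 cells injected ip into CD2F1 mice. Dosing started 24 h after inoculation and was repeated daily for five doses in total, from solutions or suspensions made fresh each day. Toxicity day survivors were scored on day 5. Body weight difference is day 5 minus day 1. %T/C is based on median survival time versus controls.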

Series [6] has as its system L1210. Kind of series: In vivo activity against murine L1210 tumor system at the dose of 50 mg/kg, activity expressed as KE. Format: functional, Mus musculus. Put shortly:
as §1

In series [7] the test system is L1210. The series is described as follows: In vivo activity against murine L1210 tumor system at the dose of 25 mg/kg, activity expressed as body weight difference. Format: functional, Mus musculus. Put shortly:
as §1

The subject of series [8] is L1210. The series is described as follows: In vivo activity against murine L1210 tumor system at the dose of 100 mg/kg, activity expressed as KE. Format: functional, Mus musculus.
Series [9] has as its system P388. The series is described as follows: In vivo activity against P388 Lymphocytic Leukemia in CD2F1 mice at the dose of 200 mg/kg, activity expressed as body weight difference; T-C. Format: functional, Mus musculus. The method, boiled down:
(§2)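 CD2F1 mice were inoculated with ascitic fluid holding ca. 10^6 P388 cells. Drug was given daily from 24 h after inoculation, from solutions or suspensions made fresh each day, some as a saline suspension. TDS is survivors/initial animals on day 5. BWD is body weight on day 5 minus day 1. %T/C compares median survival of treated and control mice.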

Series [10] deals with P388. Kind of series: In vivo activity against P388 Lymphocytic Leukemia in CD2F1 mice at the dose of 100 mg/kg, activity expressed as KE. Format: functional, Mus musculus.
Series [11] can be described thus: In vivo activity against murine M5076 tumor system at the dose of 36 mg/kg, activity expressed as body weight difference; T-C. Format: functional, Mus musculus. The method, boiled down:
(§3)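 M5076: ascitic fluid with ca. 10^6 cells inoculated ip into CD2F1 mice. Dosing started 24 h after inoculation and was then given every 4 days for four doses in total, from solutions or suspensions made fresh each day. Toxicity day survivors were scored on day 5. Body weight difference is day 14 minus day 1. %T/C is based on median survival time versus controls.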

Series [12] can be described thus: In vivo activity against murine M5076 tumor system at the dose of 21.6 mg/kg, activity expressed as TDS; 10/10. Format: functional, Mus musculus. Put shortly: as §3
Series [13] is described as follows: Half life at the pH 9.0. Conditions: buffer. Format: ADME. The method, boiled down:
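Bis-carbamate hydrolysis in acetonitrile–water (1:1) with 0.05 M borate buffer (boric acid–NaOH), pH 9.0, ionic strength 0.136 adjusted with KCl, 25 °C, thermostated. Loss of the bis-carbamate peak area was tracked by HPLC. k_obs is the slope of ln(area0/areat) vs time. Values are averages of two determinations.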

Series [14] has as its system P388. The series is described as follows: In vivo activity against P388 Lymphocytic Leukemia in CD2F1 mice at the dose of 400 mg/kg, activity expressed as body weight difference; T-C. The format is functional, Mus musculus. Put shortly: as §2
Series [15] in a line: In vivo activity against murine M5076 tumor system at the dose of 36 mg/kg, activity expressed as KE. The format is functional, Mus musculus. Put shortly: as §3

The structures appear in SMILES notation. “And” between values parts separate entries of the source, which are not always exact repeats. Equal values may be shown once.

One may read the T/C as the ratio of treated to control. Turning to `CC(C)NC(=O)OCc1c(COC(=O)NC(C)C)c(-c2cc[n+](C)c(F)c2)n2c1CCC2.[I-]`, the T/C (in series [1]; in the series on L1210 [5]) was 118% throughout. Further, the K obs in series [2] is 0.011 min⁻¹. For the same compound, the TDS in [3] worked out at 10. In series [4], the T1/2 was 50.3 min and 19.25 min. The KE in the series with L1210 [6] was -1.94. Further, the BWD in the series with L1210 [7] worked out at 0.6 g.

What is called half-life is how long it takes for the measured level to halve. Read a low half-life as fast loss. In the case of `CC(C)NC(=O)OCc1c(COC(=O)NC(C)C)c(-c2ccn(C)c(=O)c2)n2c1CCC2`, the KE is on record as -0.22 in the series on L1210 [8], 0.69 in the series on P388 [10] and -1.69 in series [15]. Moreover, the BWD is reported as -1.4 g in the series with P388 [9], 1.8 g in series [11] and -1 g in the series with P388 [14]. In series [12], this compound returned a TDS of 10. Moreover, in [13], the half-life came out at 54 min.
